From PubChem BioAssay
Compounds with a hit are over-represented: about 1.1% of the library has one in this group of screens.
G6PDH counter: inhibits Leuconostoc G6PDH, flagging false hits in G6PDH-based assays; Purified L. mesenteroides G6PDH, diaphorase/resazurin coupled fluorescence, 45 min; inhibition, % at 5 µM; hit rate 0.12% among 200,000; in the data active means inhibition above about 50%
DTT redox prof: compounds producing H2O2 with reducing agent – biochemical, NIH compound library profiling, artefact control for MLSCN library redox annotation, primary screen | activation, % at 10 µM | DTT-dependent redox cycling H2O2, phenol red/HRP absorbance; 100% = 100 µM peroxide control, 0% = buffer | AID 878 | hit rate 0.03% among 200,000;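 active means activation of at least 50% relative to the plate's high and low controls in the primary single-dose screen; inactive means activation below 50%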;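 further: compound incubated with DTT at 0.8 mM final as the reducing agent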
Diaph act CS: counter-screen for diaphorase-based assays: diaphorase activators and chemical reducers | Diaphorase/resazurin coupled assay, resorufin fluorescence, 16 min; stronger effect = higher value; 1 = vehicle wells, 0 = NADH-free wells | activation factor at 20 µM | hit rate 0.005% among 190,000 | AID 1229;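 active means diaphorase activity raised at least twofold by the compound at 20 µM; inactive means activation factor below 2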
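Assay system: bacterial diaphorase enzyme (C. kluyveri) / Input: enzyme 0.07 U/mL final / Medium: 50 mM HEPES pH 7.4 with 4.542 mM MgCl2, 0.005% Tween 20 / Doses: single compound dose of 20 µM, 1% DMSO final / Incubation: 16 min enzyme reaction, ambient temperature / Signal: fluorescence, excitation 544 nm and emission 590 nm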
Diaphorase inh: diaphorase inhibition or chemical oxidation counter-screen. diaphorase resazurin-to-resorufin fluorescence, NADH, 16 min; bacterial (C. kluyveri) enzyme, not human. inhibition, % at 20 µM. hit rate 0.69% among 190,000. AID 1217;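 active means primary screen inhibition at 20 µM above a set limit, cut at about 50% in these data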
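controls = No-NADH positive control and DMSO neutral control | system = Clostridium kluyveri diaphorase enzyme | timing = reaction incubation of 16 min at room temperature | signal = resorufin fluorescence 544/590 nm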
PMI activator: phosphomannose isomerase (human) activation. P34949. activation factor at 20 µM. AID 1214. purified human PMI, coupled resazurin fluorescence, 20 min; stronger effect = higher value; 1 = vehicle control, 0 substrate-free wells. hit rate 0.005% among 190,000;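 active means activation factor of 2 or more at 20 µM, relative to plate controls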
Target sequence (P34949 whole entry, looked up): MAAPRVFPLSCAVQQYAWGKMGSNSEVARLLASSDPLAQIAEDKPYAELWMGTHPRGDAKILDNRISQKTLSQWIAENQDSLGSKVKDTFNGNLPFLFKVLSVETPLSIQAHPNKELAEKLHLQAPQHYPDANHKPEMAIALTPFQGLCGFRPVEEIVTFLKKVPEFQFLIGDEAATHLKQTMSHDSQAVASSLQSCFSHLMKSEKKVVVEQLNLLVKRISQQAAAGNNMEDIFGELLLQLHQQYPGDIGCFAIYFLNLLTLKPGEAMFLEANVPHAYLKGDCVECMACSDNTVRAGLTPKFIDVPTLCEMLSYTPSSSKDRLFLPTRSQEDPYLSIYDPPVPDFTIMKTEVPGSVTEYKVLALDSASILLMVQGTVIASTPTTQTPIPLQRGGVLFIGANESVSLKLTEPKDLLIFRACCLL
PMI act satM6P: activators of human phosphomannose isomerase at near-saturating mannose 6-phosphate; coupled PMI enzyme assay, resazurin fluorescence, 20 min; stronger effect = higher value; 1 = untreated enzyme, 0 = substrate-free blank; P34949; activation factor at 20 µM; hit rate 0.34% among 190,000;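 active means activation factor of 2 or more at 20 µM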
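Test system: Human PMI in coupled enzyme assay | Input: 15 ng/mL PMI | Medium: HEPES-buffered pH 7.4 with magnesium and detergent | Compound: One concentration, 20 µM, in 1% DMSO | Incubation: Enzyme reaction with compound 20 min at room temperature | Detection: Diaphorase-driven resazurin-to-resorufin fluorescence, excitation 544, emission 590 nm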
DTT redox conf: generates H2O2 by DTT-dependent redox cycling, confirmed in dose response | phenol red-HRP absorbance | shares compounds with DTT redox prof | hit rate 40% among 60 | AID 1234 | EC50, µM;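 active means EC50 under a set limit for hydrogen peroxide production with the reducing agent DTT present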
Each line names hits and unclear results; the compound was inactive in the other large screens (follow-up assays come after a bar, where shown).

O=C1NC(=O)N(CCc2ccc(F)cc2)C(=O)/C1=C/c1ccco1	PMI act satM6P 2
CCn1nc(/C=C/c2ccccc2)nc2c(=O)n(C)c(=O)nc1-2	G6PDH counter 61, DTT redox prof 152 | DTT redox conf inactive
CSC(=Nc1ccccc1)c1c(O)n(C)c(=O)n(C)c1=O	PMI act satM6P 2.2
CCCCn1c(NC(=O)c2ccco2)c(C(=O)OCC)c2nc3ccccc3nc21	DTT redox prof 81, Diaphorase inh 66 | DTT redox conf inactive
Cc1c(C(c2ccc(Cl)cc2Cl)c2c(O)c3ccccc3oc2=O)c(=O)n(-c2ccccc2)n1C (configuration not stated)	none
CN1C(=O)NC(=O)[C@]2(Cc3ccccc3N3CCN(c4ccccc4)CC32)C1=O (some centres not stated)	PMI act satM6P 2.1
N#CC1=C(N)Oc2c(c(=O)sc3ccccc23)C1c1cccnc1 (configuration not stated)	none
O=C(Nc1nc(-c2ccccc2)c(-c2ccccc2)s1)c1ccc(S(=O)(=O)N(CCCl)CCCl)cc1	none
COc1cc(CN2CCCC(C(=O)c3sccc3C)C2)cc(OC)c1O (configuration not stated)	G6PDH counter 57
O=C1NC(=O)[C@]2(Cc3ccccc3N3CCN(c4ccccc4)CC32)C(=O)N1c1ccccc1 (some centres not stated)	PMI act satM6P 2.1
O=C(Nc1ccc(Cl)cc1C(=O)c1ccccc1Cl)c1ccco1	none
CCn1nc(-c2cccs2)nc2c(=O)n(C)c(=O)nc1-2	G6PDH counter 58 (no result: DTT redox prof)
Cc1cccnc1NC1=NCC(C)S1 (configuration not stated)	DTT redox prof 71 | DTT redox conf inactive
CCn1c(NN=O)nc2ccccc21	none
CN[C@@H]1C[C@@H](c2ccc(Cl)c(Cl)c2)c2ccccc21	Diaphorase inh 72 (no result: DTT redox prof)
CC(NCc1ccc(Cl)c(Cl)c1)C(O)c1ccccc1 (configuration not stated)	none
CCOc1ccc2oc(C(=O)NN3C(C)CCCC3C)c(C)c2c1 (configuration not stated)	none
CCOC(=O)c1ccc(N2C(=O)CC(N3CC=C(c4ccc(F)cc4)CC3)C2=O)cc1 (configuration not stated)	PMI act satM6P 2
Cc1ccc(/C=C2/C(=O)NC(=O)N(CCc3ccc(F)cc3)C2=O)o1	none
CC(C)C/C(=N/O)c1cn(C)c2ccccc12	none
CN1C(=O)NC(=O)C2(Cc3ccccc3N3CCOCC32)C1=O (configuration not stated)	none
COc1ccccc1-n1c(Cc2ccccc2)nc2ccccc2c1=O	none
CCC1(C)OC(c2ccccc2)=C/C(=C/C=C2C(=O)NC(=O)NC2=O)O1 (configuration not stated)	none
CCC(=O)O[C@@H]1[C@@H](OC(C)=O)[C@@]2(O)C(C[C@H](O)C2(C)C)[C@](C)(O)[C@H]2CC[C@@H]3[C@@H](O)[C@]12C[C@@]3(C)O (some centres not stated)	none
